Active and inactive are the calls of the source. The rule behind the calls is not given here.
Columns and labels:
[1] = Cmax in beagle dog at 2 mg/kg, po; format: ADME, organism-based, Canis lupus familiaris; set-up: dose 2 mg/kg, route oral; details: in vivo
[2] = target: 5-hydroxytryptamine receptor 2B (Homo sapiens, UniProt P41595); test: Inhibition of serotonin 5-HT2B receptor (unknown origin) at 1 uM
[3] = organism: Homo sapiens; test: Increase in bowel movements in healthy human at 0.1 to 20 mg after 24 hrs relative to placebo
[4] = Half life in Sprague-Dawley rat at 5 mg/kg, po; format: ADME, organism-based; set-up: dose 5 mg/kg, route oral; details: in vivo
[5] = target: 5-hydroxytryptamine receptor 6 (Homo sapiens) (UniProt P50406); test: Inhibition of serotonin 5-HT6 receptor (unknown origin) at 1 uM
[6] = Cardiotoxicity in pig coronary artery assessed as coronary artery constriction; format: toxicity, tissue-based, Sus scrofa
[7] = Cmax in Sprague-Dawley rat at 5 mg/kg, po; format: ADME, organism-based; set-up: dose 5 mg/kg, route oral; details: in vivo
[8] = Cardiotoxicity in human coronary artery assessed as coronary artery constriction; format: toxicity, tissue-based
[9] = AUC (0 to t) in beagle dog at 2 mg/kg, po; format: ADME, organism-based, Canis lupus familiaris; set-up: dose 2 mg/kg, route oral; details: plasma
[10] = target: 5-hydroxytryptamine receptor 4 (Homo sapiens, UniProt Q13639); test: Agonist activity at human recombinant 5HT4 receptor assessed as cAMP accumulation relative to 5-HT; format: functional
Outline: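 cAMP accumulation in cells expressing human recombinant 5-HT4 receptor, reported as pEC50 with intrinsic activity as % of the maximum response achieved by 5-HT.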

[11] = Cardiotoxicity in dog coronary artery assessed as coronary artery constriction; format: toxicity, tissue-based, Canis lupus familiaris
[12] = test system: Cavia porcellus; test: Prokinetic activity at guinea pig colonic transit model assessed as reduction in time taken for excretion of first pellet at 0.03 mg/kg, sc by carmine red dye-based assay relative to vehicle-treated control; format: functional; set-up: scale not given: the % may be the effect or the level left; details: route subcutaneous
Outline: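 Conscious guinea pigs given sc doses of 0.03, 0.3 or 3 mg/kg or vehicle (2 mL/kg), n = 9–22 per group. Colonic transit was measured as time to excretion of the first fecal pellet containing carmine red dye marker. Compared with vehicle by ANOVA with Dunnett's post-hoc test, p < 0.05.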

[13] = target: T1, 5-hydroxytryptamine receptor 3A (Homo sapiens, UniProt P46098); test: Binding affinity to human recombinant 5HT3 receptor
T1 sequence (P46098 whole entry): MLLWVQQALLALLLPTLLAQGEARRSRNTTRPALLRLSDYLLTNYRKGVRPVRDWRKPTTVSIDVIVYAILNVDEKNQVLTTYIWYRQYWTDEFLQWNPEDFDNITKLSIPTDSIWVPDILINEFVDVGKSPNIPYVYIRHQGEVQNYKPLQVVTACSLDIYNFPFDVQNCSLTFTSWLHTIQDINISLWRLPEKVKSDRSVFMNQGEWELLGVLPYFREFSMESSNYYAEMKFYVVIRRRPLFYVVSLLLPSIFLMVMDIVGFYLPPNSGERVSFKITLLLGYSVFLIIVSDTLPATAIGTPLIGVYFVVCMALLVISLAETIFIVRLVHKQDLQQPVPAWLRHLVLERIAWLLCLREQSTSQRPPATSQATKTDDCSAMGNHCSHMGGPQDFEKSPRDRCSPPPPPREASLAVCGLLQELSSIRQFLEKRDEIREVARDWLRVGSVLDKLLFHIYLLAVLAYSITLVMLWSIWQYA

[14] = Elimination half life in healthy human; format: ADME, organism-based; details: in vivo, read-out: beta t1/2 (converted)
[15] = test system: Rattus norvegicus; test: Agonist activity at 5HT4 receptor in ID dosed rat assessed as dose required to cause esophageal relaxation of 0.1 mm; format: functional
Outline: (§1)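 Anesthetized rats dosed intraduodenally over about 0.01–10 mg/kg. Esophageal relaxation was tracked by digital sonomicrometry as the change in inter-crystal distance (mm), n = 4–6. An ED50 was derived from the dose–response, and the dose giving a 0.1 mm relaxation response was calculated.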

[16] = target: 5-hydroxytryptamine receptor 5A (Homo sapiens) (UniProt P47898); test: Inhibition of serotonin 5-HT5A receptor (unknown origin) at 1 uM
[17] = target: 5-hydroxytryptamine receptor 4 (Cavia porcellus) (UniProt O70528)
[18] = Half life in beagle dog at 2 mg/kg, po; format: ADME, organism-based, Canis lupus familiaris; set-up: dose 2 mg/kg, route oral; details: in vivo
[19] = Oral bioavailability in Sprague-Dawley rat at 5 mg/kg; format: ADME, organism-based; details: in vivo
[20] = Oral bioavailability in beagle dog at 2 mg/kg; format: ADME, organism-based, Canis lupus familiaris; details: in vivo
[21] = target: T2, 5-hydroxytryptamine receptor 3A (Homo sapiens) (UniProt P46098); test: Inhibition of serotonin 5-HT3A receptor (unknown origin) at 1 uM
T2 sequence (whole entry): T1 sequence (P46098 whole entry)

[22] = target: 5-hydroxytryptamine receptor 2A (Homo sapiens, UniProt P28223); test: Inhibition of serotonin 5-HT2A receptor (unknown origin) at 1 uM
[23] = target: 5-hydroxytryptamine receptor 7 (Homo sapiens, UniProt P34969); test: Inhibition of serotonin 5-HT7 receptor (unknown origin) at 1 uM
[24] = AUC (0 to t) in Sprague-Dawley rat at 5 mg/kg, po; format: ADME, organism-based; set-up: dose 5 mg/kg, route oral; details: plasma
[25] = Half life in rat liver micrososmes; format: ADME, Microsome; details: liver microsomes
[26] = target: 5-hydroxytryptamine receptor 1D (Homo sapiens, UniProt P28221); test: Inhibition of serotonin 5-HT1D receptor (unknown origin) at 1 uM
[27] = target: T3, 5-hydroxytryptamine receptor 2C (Homo sapiens) (UniProt P28335); test: Inhibition of serotonin 5-HT2C receptor (unknown origin) at 1 uM
T3 sequence (whole entry): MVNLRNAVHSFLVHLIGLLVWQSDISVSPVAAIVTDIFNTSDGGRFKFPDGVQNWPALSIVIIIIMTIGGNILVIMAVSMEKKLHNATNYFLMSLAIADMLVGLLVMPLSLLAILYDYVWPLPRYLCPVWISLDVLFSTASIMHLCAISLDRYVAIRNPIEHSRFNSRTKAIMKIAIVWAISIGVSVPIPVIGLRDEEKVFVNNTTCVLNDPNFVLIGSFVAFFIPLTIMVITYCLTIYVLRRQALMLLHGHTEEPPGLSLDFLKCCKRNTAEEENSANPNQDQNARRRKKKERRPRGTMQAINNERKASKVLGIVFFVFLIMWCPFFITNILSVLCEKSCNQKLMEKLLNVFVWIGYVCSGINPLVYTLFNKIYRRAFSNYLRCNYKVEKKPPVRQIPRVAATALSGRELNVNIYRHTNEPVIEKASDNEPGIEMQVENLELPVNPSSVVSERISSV

[28] = target: T4, 5-hydroxytryptamine receptor 1A (Homo sapiens) (UniProt P08908); test: Inhibition of serotonin 5-HT1A receptor (unknown origin) at 1 uM
T4 sequence (whole entry): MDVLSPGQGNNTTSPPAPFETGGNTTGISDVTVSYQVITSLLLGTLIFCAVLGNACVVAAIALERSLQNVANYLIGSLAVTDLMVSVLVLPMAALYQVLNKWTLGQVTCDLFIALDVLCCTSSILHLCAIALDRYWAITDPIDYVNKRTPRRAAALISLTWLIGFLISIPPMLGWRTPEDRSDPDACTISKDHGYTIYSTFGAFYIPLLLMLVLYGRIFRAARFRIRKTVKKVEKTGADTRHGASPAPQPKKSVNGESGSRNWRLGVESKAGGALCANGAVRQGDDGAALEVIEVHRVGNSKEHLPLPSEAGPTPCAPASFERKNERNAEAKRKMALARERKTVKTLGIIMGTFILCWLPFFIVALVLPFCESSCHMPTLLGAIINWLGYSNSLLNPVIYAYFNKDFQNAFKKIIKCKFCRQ

[29] = target: 5-hydroxytryptamine receptor 1B (Homo sapiens) (UniProt P28222); test: Inhibition of serotonin 5-HT1B receptor (unknown origin) at 1 uM
[30] = Permeability across human Caco2 cells; format: ADME, cell-based; details: Caco-2, read-out: Kp
[31] = test system: Rattus norvegicus; test: Induction of 5-HT4 receptor-mediated esophageal relaxation in ID dosed rat; format: functional; outline: as §1

Chain of 5-hydroxytryptamine receptor 4 (Cavia porcellus) (O70528 whole entry): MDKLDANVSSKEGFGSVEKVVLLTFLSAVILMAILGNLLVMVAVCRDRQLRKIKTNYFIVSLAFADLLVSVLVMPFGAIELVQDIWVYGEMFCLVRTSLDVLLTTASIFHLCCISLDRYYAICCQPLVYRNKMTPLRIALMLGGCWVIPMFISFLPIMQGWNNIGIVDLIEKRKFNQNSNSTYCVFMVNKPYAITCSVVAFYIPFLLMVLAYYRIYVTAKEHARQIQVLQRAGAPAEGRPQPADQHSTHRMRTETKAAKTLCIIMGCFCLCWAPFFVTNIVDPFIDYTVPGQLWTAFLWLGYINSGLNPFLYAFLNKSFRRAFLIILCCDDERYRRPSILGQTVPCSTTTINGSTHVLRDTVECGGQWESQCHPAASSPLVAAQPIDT
Chain of 5-hydroxytryptamine receptor 1B (Homo sapiens) (P28222 whole entry): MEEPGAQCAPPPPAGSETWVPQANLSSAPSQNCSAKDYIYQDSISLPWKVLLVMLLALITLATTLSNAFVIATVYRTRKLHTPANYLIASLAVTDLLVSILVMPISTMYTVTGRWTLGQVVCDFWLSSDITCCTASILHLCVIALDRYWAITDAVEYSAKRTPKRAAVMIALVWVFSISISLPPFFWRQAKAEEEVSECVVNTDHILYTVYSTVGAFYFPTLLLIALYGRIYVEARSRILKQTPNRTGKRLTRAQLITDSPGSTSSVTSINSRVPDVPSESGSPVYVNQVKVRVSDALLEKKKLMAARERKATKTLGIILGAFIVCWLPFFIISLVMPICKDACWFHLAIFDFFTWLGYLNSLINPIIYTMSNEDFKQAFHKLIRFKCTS
Chain of 5-hydroxytryptamine receptor 7 (P34969 whole entry): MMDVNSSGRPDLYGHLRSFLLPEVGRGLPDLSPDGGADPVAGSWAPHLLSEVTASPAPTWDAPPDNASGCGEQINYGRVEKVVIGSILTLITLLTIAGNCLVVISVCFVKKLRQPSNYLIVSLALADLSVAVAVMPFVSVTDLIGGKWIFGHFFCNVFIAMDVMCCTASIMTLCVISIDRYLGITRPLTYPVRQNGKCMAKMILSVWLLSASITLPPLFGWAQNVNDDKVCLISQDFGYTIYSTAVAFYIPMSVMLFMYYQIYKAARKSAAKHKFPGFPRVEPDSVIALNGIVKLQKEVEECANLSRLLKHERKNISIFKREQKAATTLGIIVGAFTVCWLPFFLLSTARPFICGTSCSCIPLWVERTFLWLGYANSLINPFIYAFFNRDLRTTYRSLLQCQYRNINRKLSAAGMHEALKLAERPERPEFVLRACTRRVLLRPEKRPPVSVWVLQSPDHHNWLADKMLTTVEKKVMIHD
Chain of 5-hydroxytryptamine receptor 2B (P41595 whole entry): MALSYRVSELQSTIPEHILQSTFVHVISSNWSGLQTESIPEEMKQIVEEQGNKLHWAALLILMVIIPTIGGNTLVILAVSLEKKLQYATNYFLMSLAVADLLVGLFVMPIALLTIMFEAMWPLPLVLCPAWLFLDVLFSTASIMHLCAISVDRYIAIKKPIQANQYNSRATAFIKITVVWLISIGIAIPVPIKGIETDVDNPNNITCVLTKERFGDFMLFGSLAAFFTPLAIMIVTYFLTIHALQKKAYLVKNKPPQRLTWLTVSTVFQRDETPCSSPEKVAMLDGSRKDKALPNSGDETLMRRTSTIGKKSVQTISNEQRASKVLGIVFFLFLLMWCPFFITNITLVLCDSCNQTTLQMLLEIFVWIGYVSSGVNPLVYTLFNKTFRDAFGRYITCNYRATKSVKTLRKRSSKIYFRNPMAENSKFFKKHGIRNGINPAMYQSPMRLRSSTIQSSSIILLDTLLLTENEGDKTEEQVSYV
Chain of 5-hydroxytryptamine receptor 6 (Homo sapiens) (P50406 whole entry): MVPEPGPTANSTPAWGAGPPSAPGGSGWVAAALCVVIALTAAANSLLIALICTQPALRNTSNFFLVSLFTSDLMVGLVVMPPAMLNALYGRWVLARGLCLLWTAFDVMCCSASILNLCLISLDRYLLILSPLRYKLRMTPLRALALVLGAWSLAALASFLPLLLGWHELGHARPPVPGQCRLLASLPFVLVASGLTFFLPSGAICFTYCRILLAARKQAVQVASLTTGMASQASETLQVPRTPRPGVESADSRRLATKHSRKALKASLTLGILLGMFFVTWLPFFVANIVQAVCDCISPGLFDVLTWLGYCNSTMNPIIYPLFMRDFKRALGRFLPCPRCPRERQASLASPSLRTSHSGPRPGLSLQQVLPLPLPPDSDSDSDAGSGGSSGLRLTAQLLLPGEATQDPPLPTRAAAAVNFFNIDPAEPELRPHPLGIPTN
Chain of 5-hydroxytryptamine receptor 5A (Homo sapiens) (P47898 whole entry): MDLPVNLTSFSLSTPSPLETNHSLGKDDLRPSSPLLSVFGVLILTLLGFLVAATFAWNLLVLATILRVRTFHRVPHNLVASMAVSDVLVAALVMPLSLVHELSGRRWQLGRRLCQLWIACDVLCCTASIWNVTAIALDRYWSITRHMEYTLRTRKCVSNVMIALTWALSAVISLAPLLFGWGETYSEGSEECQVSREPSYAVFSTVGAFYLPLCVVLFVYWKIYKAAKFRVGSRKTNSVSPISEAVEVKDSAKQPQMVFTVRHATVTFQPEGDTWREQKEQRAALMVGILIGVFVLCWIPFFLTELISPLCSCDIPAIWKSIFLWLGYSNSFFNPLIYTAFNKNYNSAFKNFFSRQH
Chain of 5-hydroxytryptamine receptor 4 (Q13639 whole entry): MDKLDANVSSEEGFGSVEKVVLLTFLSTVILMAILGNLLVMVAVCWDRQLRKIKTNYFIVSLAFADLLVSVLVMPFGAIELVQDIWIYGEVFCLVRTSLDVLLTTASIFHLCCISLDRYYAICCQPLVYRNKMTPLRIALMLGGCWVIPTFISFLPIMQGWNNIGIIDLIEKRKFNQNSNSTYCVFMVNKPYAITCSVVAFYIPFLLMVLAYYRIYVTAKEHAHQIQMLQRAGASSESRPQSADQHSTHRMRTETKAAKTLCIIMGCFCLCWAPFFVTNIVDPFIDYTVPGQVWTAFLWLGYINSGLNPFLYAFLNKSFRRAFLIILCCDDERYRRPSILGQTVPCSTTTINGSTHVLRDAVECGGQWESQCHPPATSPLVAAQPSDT
Chain of 5-hydroxytryptamine receptor 1D (P28221 whole entry): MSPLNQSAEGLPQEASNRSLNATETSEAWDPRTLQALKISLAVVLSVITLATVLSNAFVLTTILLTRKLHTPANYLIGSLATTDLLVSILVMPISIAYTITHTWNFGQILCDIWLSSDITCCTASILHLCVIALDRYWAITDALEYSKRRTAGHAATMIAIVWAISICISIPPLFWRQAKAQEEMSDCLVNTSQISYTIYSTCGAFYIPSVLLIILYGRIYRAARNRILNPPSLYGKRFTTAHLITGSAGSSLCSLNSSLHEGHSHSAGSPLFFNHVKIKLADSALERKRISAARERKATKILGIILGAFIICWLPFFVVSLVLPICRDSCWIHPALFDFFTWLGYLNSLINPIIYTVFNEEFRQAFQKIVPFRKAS
Chain of 5-hydroxytryptamine receptor 2A (P28223 whole entry): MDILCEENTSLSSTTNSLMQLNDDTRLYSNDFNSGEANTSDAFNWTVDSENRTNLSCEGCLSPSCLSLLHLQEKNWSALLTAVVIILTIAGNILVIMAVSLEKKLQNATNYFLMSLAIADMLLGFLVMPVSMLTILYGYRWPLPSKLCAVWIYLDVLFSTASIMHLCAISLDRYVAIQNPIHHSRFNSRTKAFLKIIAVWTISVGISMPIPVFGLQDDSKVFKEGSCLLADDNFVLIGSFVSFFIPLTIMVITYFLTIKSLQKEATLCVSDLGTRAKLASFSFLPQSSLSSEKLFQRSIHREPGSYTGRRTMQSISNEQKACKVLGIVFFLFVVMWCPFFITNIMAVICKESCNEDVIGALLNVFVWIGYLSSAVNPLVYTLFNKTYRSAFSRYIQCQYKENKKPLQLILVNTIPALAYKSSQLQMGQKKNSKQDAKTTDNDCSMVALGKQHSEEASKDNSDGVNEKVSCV

With `COC(=O)N1CCC(CN2CCC(CNC(=O)c3cccc4[nH]c(C(C)C)nc34)CC2)CC1` the Cmax [1] was 464 ng/mL, the inhibition [2] was < 50% and the Activity [3] was “Active”. For the same molecule, the half-life [4] was 1.6 h, the inhibition [5] was < 50% and the Activity [6] was “Non-toxic”. For the same molecule, the Cmax [7] was 818 ng/mL, the Activity [8] was “Non-toxic” and the AUC(0-t) [9] was 2280 ng·h/mL. The Intrinsic activity [10] was 83%, the Activity [11] was “Non-toxic” and the Activity [12] was 40%. It also gave a Ki [13] of 100 µM, a half-life [14] of 12 h and an Activity [15] of 0.23 mg/kg. The inhibition [16] was < 50%, the pKb(app) [17] was 9.3 and the half-life [18] was 3.5 h. For the same molecule, the bioavailability [19] was 77%, the bioavailability [20] was 63% and the inhibition [21] was < 50%. For the same molecule, the inhibition [22] was < 50%, the inhibition [23] was < 50% and the AUC(0-t) [24] was 1240 ng·h/mL. For the same molecule, the half-life [25] was 1.43 h, the inhibition [26] was < 50% and the inhibition [27] was < 50%. The inhibition [28] was < 50%, the inhibition [29] was < 50% and the Papp [30] was 54 ×10⁻⁶ cm/s. For the same molecule, the Activity [31] was “Dose-dependent effect” and the ED50 [31] was 0.15 mg/kg.

— ChEMBL document CHEMBL2401700, “Discovery of TD-8954, a clinical stage 5-HT(4) receptor agonist with gastrointestinal prokinetic properties” (Bioorg Med Chem Lett, 2013)
